According to ChEMBL document CHEMBL1154723, “Identification and characterisation of new inhibitors for the human hematopoietic prostaglandin D2 synthase” (Eur J Med Chem, 2010):

What was measured:
[1] = molecular target: T1, Hematopoietic prostaglandin D synthase (Homo sapiens, UniProt O60760); assay: Inhibition of human H-PGDS expressed in Escherichia coli BL21 assessed as rate of glutathione-chloro-dinitro benzene conjugation
Outline: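 Recombinant human H-PGDS from E. coli BL21 DE3 (pET17b, uninduced), GSH-affinity purified. Reaction: 0.1 M Tris HCl pH 8.0, 2 mM MgCl2, 1 mM CDNB, 2 mM GSH, 2.5 ng/ml enzyme, 10% (v/v) ethanol. Conjugate formation followed at A340 nm over 10 min, 25 C. Eight inhibitor concentrations bracketing IC50, background-corrected for solvent. Nonlinear regression, triplicates, mean ± SEM.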

[2] = molecular target: T1, Hematopoietic prostaglandin D synthase; assay: Inhibition of human H-PGDS expressed in Escherichia coli BL21 assessed as rate of glutathione-chloro-dinitro benzene conjugation at 50 uM
Outline: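 GSH–CDNB conjugation by E. coli BL21 DE3-expressed, GSH-affinity purified human H-PGDS (2.5 ng/ml). Buffer was 0.1 M Tris HCl pH 8.0 with 2 mM MgCl2, 1 mM CDNB, 2 mM GSH and 10% ethanol. Read at A340 nm over 10 min at 25 C. Percent inhibition at 50 uM inhibitor, mean ± SD of triplicates.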

T1 sequence (O60760 whole entry): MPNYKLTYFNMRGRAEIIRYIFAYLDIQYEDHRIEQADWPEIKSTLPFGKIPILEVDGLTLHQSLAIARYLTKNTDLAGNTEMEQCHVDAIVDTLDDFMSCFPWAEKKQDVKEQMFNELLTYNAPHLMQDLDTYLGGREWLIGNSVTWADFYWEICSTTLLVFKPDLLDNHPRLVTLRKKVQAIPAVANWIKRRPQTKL

O=C1OC(c2ccc(O)c(S(=O)(=O)O)c2)(c2ccc(O)c(S(=O)(=O)O)c2)c2c(Br)c(Br)c(Br)c(Br)c21 [SULFOBROMOPHTHALEIN] showed an IC50 [1] of 27 µM and an inhibition [2] of 66.9%.
Work on C=C(CC)C(=O)c1ccc(OCC(=O)O)c(Cl)c1Cl [ETHACRYNIC ACID] yielded an IC50 [1] of 122 µM and an inhibition [2] of 25.3%.
COC(=O)Nc1nc2ccc([S+]([O-])c3ccccc3)cc2[nH]1 (stereo not given) [OXFENDAZOLE] gave an IC50 [1] greater than 300 µM.
For O=C(O)c1ccc2ccccc2c1Br, the inhibition [2] was 5.1%.
COC(=O)Nc1nc2cc(C(=O)c3cccs3)ccc2[nH]1 was tested, and the inhibition [2] was 42.6%.
Work on CC1(C)Cc2c(-c3ccccc3)c(-c3ccc(Cl)cc3)c(CC(=O)O)n2C1 yielded an inhibition [2] of 0%.
With COc1ccc(C(=O)c2cccs2)cc1 the IC50 [1] was 105 µM and the inhibition [2] was 41.8%.
Work on O=C(O)COc1ccc(C(=O)c2cccs2)c(Cl)c1Cl yielded an inhibition [2] of 0%.
Cc1cc(CC(=O)O)n(C)c1C(=O)c1ccc(Cl)cc1 showed an inhibition [2] of 0%.
Work on c1ccc(C(OC2CCN(CCCc3nnn[nH]3)CC2)c2ccccc2)cc1 yielded an IC50 [1] of 1.8 µM and an inhibition [2] of 100%.
In the case of O=C(c1ccccc1)c1cccs1, the IC50 [1] is reported as 9.2 µM and the inhibition [2] is reported as 78.2%.
For O=C(Nc1ccccc1)Nc1cccc(C(=O)O)c1, the inhibition [2] was 8.6%.
O=C(O)Cc1ccccc1Nc1c(Cl)cccc1Cl showed an inhibition [2] of 0%.
In the case of O=C(O)c1cc(/N=N/c2ccc(S(=O)(=O)Nc3ccccn3)cc2)ccc1O, the inhibition [2] is reported as 0%.
O=C(O)CCn1c2c(c3ccccc31)C[C@H](NS(=O)(=O)c1ccc(F)cc1)CC2 showed an inhibition [2] of 0%.
For Nc1c(S(=O)(=O)O)cc(Nc2ccc(Nc3nc(Cl)nc(Nc4ccccc4S(=O)(=O)O)n3)c(S(=O)(=O)O)c2)c2c1C(=O)c1ccccc1C2=O [CIBACRON BLUE], the IC50 [1] was 0.2 µM and the inhibition [2] was 100%.
In the case of COc1ccc2c(c1)c(CC(=O)O)c(C)n2C(=O)c1ccc(Cl)cc1, the inhibition [2] is reported as 0%.
With COC(=O)Nc1nc2cc([S+]([O-])c3ccccc3)ccc2[nH]1 (stereo not given) the inhibition [2] was 0%.
Compound O=C(O)CCCCCC[C@H]1C(=O)NC(=O)N1CCC(O)C1CCCCC1 (stereo not given in full) has an inhibition [2] of 17%.
